High-throughput results as filed in PubChem BioAssay.
Most compounds without a hit are left out; they make up all but 4% or so of the library.
SIRT5 block: blocks human SIRT5 desuccinylation of peptide | Q9NXA8 | Purified SirT5, succinyl-peptide AMC, trypsin-coupled fluorescence | inhibition, % at 15 µM | 330,000 compounds, 1.1% hits | AID 652115; in the data active means inhibition above about 15%
FGF22 binding-1: FGF22 (human) thermal shift binding; recombinant FGF22 thermal shift, SYPRO orange fluorescence; percent of sucrose octasulfate shift, DMSO zero; activity (Tm shift, normalised), % at 9.99 µM; 340,000 compounds, 1.5% hits; AID 651658;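 active means mean Tm shift, scaled 0 neutral to 100 positive control, at about 1.3% or above, every replicate too, limit read from the data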
C2C12 statin: suppressors of simvastatin-induced myotoxicity in C2C12 myotubes; ATP luminescence, 48 h; scaled: DMSO 0, geranylgeraniol control 100; rescue of ATP level, % at 7.49 µM; 330,000 compounds, 0.78% hits; AID 602340;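 active means mean ATP rescue above about 67%, or every replicate alone reaching that limit, limit read from the data, passing the limit was not always enough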;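 further: myotubes were challenged with 10 µM simvastatin during compound exposure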
E-selectin induc: induces E-selectin expression in human endothelial cells | P16581 | HUVEC E-selectin immunofluorescence imaging; normalized: neutral wells 0, TNF-alpha wells 100 | activation, % at 7.58 µM | 260,000 compounds, 0.37% hits | AID 686992;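 active means mean E-selectin-positive cell signal at least 10% of the positive control, reached in at least 60% of replicates, without over 20% cell loss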
Target sequence (P16581 whole entry, looked up): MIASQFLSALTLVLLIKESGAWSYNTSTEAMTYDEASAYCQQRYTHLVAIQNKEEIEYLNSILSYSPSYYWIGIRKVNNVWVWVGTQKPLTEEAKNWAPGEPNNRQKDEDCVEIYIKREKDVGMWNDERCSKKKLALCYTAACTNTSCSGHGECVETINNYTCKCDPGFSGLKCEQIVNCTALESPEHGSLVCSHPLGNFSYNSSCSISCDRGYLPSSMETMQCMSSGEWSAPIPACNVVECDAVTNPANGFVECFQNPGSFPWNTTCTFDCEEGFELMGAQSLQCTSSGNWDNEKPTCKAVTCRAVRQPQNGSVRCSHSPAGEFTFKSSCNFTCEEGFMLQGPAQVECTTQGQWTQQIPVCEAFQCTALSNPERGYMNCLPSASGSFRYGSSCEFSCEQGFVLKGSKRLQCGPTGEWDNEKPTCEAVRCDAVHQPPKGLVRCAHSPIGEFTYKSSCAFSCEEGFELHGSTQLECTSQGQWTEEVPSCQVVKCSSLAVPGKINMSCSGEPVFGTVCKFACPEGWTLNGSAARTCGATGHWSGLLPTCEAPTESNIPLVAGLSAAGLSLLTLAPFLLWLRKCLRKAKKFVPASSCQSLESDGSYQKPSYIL
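Material: HUVEC primary endothelial cells; Amount: 3,000 cells per well; Dosing: single concentration; Medium: EGM-2 growth medium on 0.1% gelatin-coated wells; Read-out basis: percent E-selectin-positive cells; Signal: immunofluorescence imaging; Control set: TNF-alpha, DMSO.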
FN deposition inh: fibronectin deposition inhibition; AH1F fibroblasts, Alexa488-fibronectin deposition fluorescence, overnight; 350,000 compounds, 0.086% hits; inhibition, % at 12.6 µM;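 active means mean inhibition across replicates of 30% or more, regardless of how many single replicates reach that level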;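 further: positive control wells lacked labelled fibronectin entirely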
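Measured by – fluorescence 485/525 nm · System – AH1F fibroblast monolayer, labelled fibronectin deposition · Amount – 10000 cells per well · Buffer or medium – serum-reduced DMEM (2% serum) · Doses – single dose, pinned · Also added – fluorescent fibronectin at 24 nM final · Schedule – 1 h cell attachment, overnight exposure to compound and label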
Ecoli rRNA inh: inhibits bacterial ribosomal RNA function over humanized ribosomes; E. coli WT GFP vs humanized-ribosome RFP mutants, fluorescence, 24 h; hits give low values; DMSO median 0, no signal -100; GFP signal change (wild-type ribosome), % (concentration not given with the values); 350,000 compounds, 1.6% hits;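 active means significant combined selectivity score with lowered wild-type GFP, culture density cut under 30%, mutant RFP and density less affected; inactive means any of these conditions unmet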
FGF22 binding-2: binds human FGF22 shifting its melting temperature. shares compounds with FGF22 binding-1. recombinant FGF22 thermal shift, SYPRO orange fluorescence. thermal shift activity, °C (ΔTm) at 38 µM. 1,000 compounds, 2% hits;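 active means fitted rise in melting shift crosses a set limit at or below the top valid dose tested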
SYPRO no-protein: counter-screen for FGF22 binders: compound-only thermal shift, no protein; shares compounds with FGF22 binding-1; 1,000 compounds, 2% hits; AC50, µM (top dose mostly 38 µM); AID 743019; compound-only SYPRO orange thermal shift counter-screen;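 active means rising signal whose fitted curve reaches the 0.54 level within the top valid dose, showing a melting point, actives reach about 13 µM in these data; inactive means the rest, including activity in the opposite direction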; further: value is where the raw curve crosses a fixed level and not half-maximal
An asterisk follows results filed as active; i = inactive; u = inconclusive; x = no result shown; ! = not active in a repeat; [ ] = remark or other dose.

SMILES	SIRT5 block	FGF22 binding-1	C2C12 statin	E-selectin induc	FN deposition inh	Ecoli rRNA inh	FGF22 binding-2	SYPRO no-protein
C[C@@H]1CN([C@@H](C)CO)S(=O)(=O)c2ccc(C3=CCCC3)cc2O[C@@H]1CN(C)C(=O)C1CCCCC1	4	1.5*	-62	0	x	-1	-0.032	i
C[C@@H]1CN([C@H](C)CO)C(=O)Cc2cc(NC(=O)C3CC3)ccc2O[C@H]1CN(C)S(=O)(=O)c1cn(C)cn1	3	1.3*	-4	0	x	-1	0.11	i
Cc1cccc(NC(=O)Nc2ccc(S(N)(=O)=O)cc2)c1	3	1.7*	x	x	1	-3	0.096	11µM*
CC(C)Cc1nnc(NC(=O)c2ccc(N3CCCC3=O)cc2)s1	-1	x	-8	3	-8	5	x	x
Cc1ccc(S(=O)(=O)NCC[C@@H]2CC[C@@H](NC(=O)CCN3CCCCC3)[C@H](CO)O2)cc1	10	0	-5	0	9	2	x	x
C/C=C/c1ccc([C@H]2[C@@H](CO)N(CC3CCOCC3)C23CN(C(=O)COC)C3)cc1	-4	1.7*	x	0	-13	10	0.18[42 µM]	i
COc1cc2cc(NC(C)=O)cc(NCc3ccccc3)c2cc1OC	-5	1.5*	-1	0	-1	6	0.43	i
O=C(C[C@H]1C=C[C@H](NC(=O)C2CCOCC2)[C@@H](CO)O1)NCc1ccccc1Cl	3	x	x	-1	x	4	x	x
COCC(=O)Nc1ccc2c(c1)[C@@H]1C[C@H](CC(=O)N3CCN(C)CC3)O[C@H](CO)[C@@H]1O2	x	0	-7	1	-14	3	x	x
Cc1noc(NC(=O)c2cccc(Cl)c2Cl)c1C#N	3	1.3*	x	-1	-1	-13	-0.1	i
COCC(=O)NC[C@H]1[C@H](c2ccc(C3=CCCC3)cc2)[C@@H](CO)N1C(C)=O	-1	1.3*	11	0	-1	0	-0.058[42 µM]	i
C[C@@H]1CN([C@@H](C)CO)S(=O)(=O)c2ccc(C3=CCCCC3)cc2O[C@H]1CN(C)C(=O)CN(C)C	7	1.3*	4	0	5	6	0.82	i
C[C@@H]1CN([C@@H](C)CO)C(=O)Cc2cc(NS(=O)(=O)c3cn(C)cn3)ccc2O[C@H]1CN(C)Cc1ccc(-c2ccccc2)cc1	-5	-1	u	0	x	-9	x	x
COc1cc(NC(=O)CSc2nc(C)c(C)c(C)n2)c(C)cc1[N+](=O)[O-]	-2	0	x	x	6	17	x	x
CCOC(=O)C1=C[C@@H](C)N(S(=O)(=O)c2ccc(C)cc2)[C@H]1c1ccccc1	2	0	7	0	10	x	x	x
CCCNC(=O)N1[C@H](CNC(C)=O)[C@H](c2ccc(-c3ccccc3)cc2)[C@@H]1CO	x	x	-8	0	-5	-7	x	x
CCC(=O)N1[C@H](CO)[C@@H](c2ccccc2)[C@H]1CN(C)C(=O)CN1CCOCC1	1	1.6*	-17	0	1	6	-0.027	i
Cc1cc(C)nc(NN=C2CCCC2)n1	x	x	x	1	-5	x	x	x
O=S(=O)(c1cccc2cccnc12)N1CCc2ccccc21	x	x	34	x	x	x	x	x
O=C(O)C[C@@H]1C=C[C@H](NC(=O)c2ccncc2)[C@@H](CO)O1	-1	0	-2	0	-3	1	x	x
COc1ccccc1NC(=O)N[C@@H]1CC[C@@H](CCn2cc(-c3cccnc3)nn2)O[C@@H]1CO	0	1	-4	0	1	1	x	x
COc1ccc(OC(C)C(=O)N(C)Cc2nc(-c3cccc(C)c3)no2)cc1 (stereo not given)	0	1.6*	2	0	2	-7	-0.051	i
